procasp7 counter: counter-screen for procaspase-3 activators: activators of human procaspase-7 | recombinant procaspase-7, Ac-DEVD-pNA absorbance 405 nm; D23A/D198A/D206A triple mutant, cannot self-cleave; scale: DMSO 0, 5 µM enzyme 100 | activation, % at 8.5 µM | 0.093% of 330,000 active;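 active = percent activation above the screen-wide mean plus 3 SD, cut at about 25% in these data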
Target sequence (P55210 whole entry D23A/D198A/D206A): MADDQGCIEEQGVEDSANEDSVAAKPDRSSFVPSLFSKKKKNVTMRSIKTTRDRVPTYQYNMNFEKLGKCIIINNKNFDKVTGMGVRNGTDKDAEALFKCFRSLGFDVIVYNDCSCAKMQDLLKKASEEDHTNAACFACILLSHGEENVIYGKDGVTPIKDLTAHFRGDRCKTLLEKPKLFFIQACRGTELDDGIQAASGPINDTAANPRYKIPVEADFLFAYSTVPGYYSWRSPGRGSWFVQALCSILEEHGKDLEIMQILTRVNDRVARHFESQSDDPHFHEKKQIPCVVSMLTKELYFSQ
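Assay system: Uncleavable procaspase-7 mutant enzyme / Input: 2 µM procaspase-7 mutant as dispensed / Dosing: single nominal 8.5 µM compound dose, 0.8% DMSO final / Timing: 1 h enzyme–compound preincubation and 2 h substrate reaction, both 25 °C / Detection: p-Nitroaniline absorbance at 405 nm, read at 0 and 120 min / Replication: singlicate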
CHT PAM: allosteric activators of human choline transporter CHT; B-score at 10 µM; AID 488977; 0.49% of 310,000 active; CHT-expressing cells, membrane potential dye, choline EC20; hits give high values; LV-AA mutant CHT in HEK293 cells; Q9GZV3;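 active = initial fluorescence not abnormally high and integrated response B-score, plate-corrected, over 3 SD above library mean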
procasp3 activ: procaspase-3 (human) activation | recombinant procaspase-3 D3A, Ac-DEVD-pNA absorbance 405 nm | activation, % at 8.5 µM | 0.11% of 330,000 active | AID 463141;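 active = activation above the mean of all tested compounds plus 3 SD, cut at about 21% in these data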;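 also: 0% = DMSO alone and 100% = DMSO wells spiked with extra 5 µM PC-3 D3A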
Target sequence (P42574 whole entry D9A/D28A/D175A): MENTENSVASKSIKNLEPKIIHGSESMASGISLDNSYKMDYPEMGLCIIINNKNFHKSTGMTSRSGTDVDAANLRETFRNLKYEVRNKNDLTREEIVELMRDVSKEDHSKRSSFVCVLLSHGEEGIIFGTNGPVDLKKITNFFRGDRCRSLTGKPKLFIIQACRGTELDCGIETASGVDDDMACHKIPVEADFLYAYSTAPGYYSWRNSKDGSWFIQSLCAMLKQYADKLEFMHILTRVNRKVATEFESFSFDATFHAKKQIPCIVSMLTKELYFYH
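Test system: Procaspase-3 D3A mutant, all three cleavage aspartates alanine | Dosing: Single dose, 8.5 µM nominal compound, 0.8% DMSO | Schedule: 1 h preincubation, 2 h reaction | Technique: 405 nm absorbance of p-nitroaniline, reads at 0 and 120 min | Repeats: One well per compound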
CHT inh: inhibitors of human choline transporter CHT. AID 488975. Q9GZV3. B-score at 10 µM. CHT-expressing cells, membrane potential dye, choline response; hits give low values. 0.86% of 310,000 active;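 active = B-score over 3 SD under the library average, and starting fluorescence ratio not unusually high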;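 also: choline stimulus applied at its EC90 after an EC20 pre-addition; B-score computed on integrated fluorescence ratio after choline addition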
CHT inh conf: human CHT inhibition, confirmatory screen; shares compounds with CHT inh; CHT activity remaining % of control (hits give low values), % at 10 µM; CHT-expressing cells, choline membrane potential dye; LV-to-AA substituted CHT, HEK293 cells; 70% of 2,400 active;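 active = choline transporter activity left, mean of duplicates at 10 µM, below buffer-only control mean minus 3 SD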;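 also: depolarization triggered by choline at its EC90 following an EC20 pre-addition; 0% = hemicholinium-3 full block and 100% = buffer-only control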
HEK293 CHT ctr: CHT inhibitor counter-screen hit in parental HEK293 cells. membrane potential dye, choline response; active = decrease or increase beyond buffer ±3SD. membrane potential ratio readout (active if shifted either direction beyond buffer ±3SD; no single direction) at 10 µM. AID 493222. 4% of 2,400 active. shares compounds with CHT inh;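 also: parental cells lack the transporter so any hit is non-specific; ratio is peak minus trough fluorescence over baseline after EC90 choline challenge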
The depositor's hits bear a star; i = inactive; · = no result shown. Shown are actives, neighbours in structure and some others; about 1.3% of the full set was active somewhere.

SMILES	procasp7 counter	CHT PAM	procasp3 activ	CHT inh	CHT inh conf	HEK293 CHT ctr
O=C(COc1ccccc1Br)c1ccc(O)cc1O	-1.2	i	-7.6	-5.74*	53.5%*	i
COc1ccc(OCC(=O)NC(=S)Nc2ccccc2F)cc1	-28.3	i	-11.2	-5.23*	59.5%*	i
O=C(NCCCCNC(=O)c1cccnc1Cl)c1cccnc1Cl	2.3	i	-7.8	i	·	·
CCOC(=O)c1c(CSc2ccccc2)n(C)c2ccc(O)c(CN3CCN(C)CC3)c12	3.1	i	9.7	-7.63*	31.4%*	i
O=[N+]([O-])c1ccc(O)c(C2=NNC(c3ccccc3F)C2)c1 (stereo not given)	-15.3	i	-4.4	-10.2*	19.5%*	i
CN(C)C(CNC(=O)CCc1nc2sc3c(c2c(=O)[nH]1)CCCC3)c1ccccc1 (stereo not given)	4.9	i	-3.8	i	·	·
O=C1NN(c2ccccc2)C(=O)/C1=C\c1coc2ccc(O)cc2c1=O	-17.4	i	-11.5	i	·	·
COc1ccc(C(CCNCc2ccc(N(C)C)cc2)c2ccccc2OC)cc1 (stereo not given)	·	i	·	i	·	·
Cc1ccc(C)c(CN2C(=O)CSc3ccc(C(=O)N4CCCC4)cc32)c1	8.2	i	2.2	i	·	·
CSCC[C@H](N)C(=O)N1CCC(C(=O)N[C@H](C)C(=O)NC(C)c2ccccc2)CC1 (stereo not given in full)	-3.3	i	2.4	i	·	·
CCc1ccc2nc(N(CCCN(C)C)C(=O)c3ccc(S(=O)(=O)N4CCCC4)cc3)sc2c1	10.8	i	7.9	i	·	·
CCc1cc([N+](=O)[O-])cc(CC)c1N	-8.6	i	-5.1	-5.89*	39.7%*	i
O=C(Nc1ccc(S(=O)(=O)NC2=NCCCCC2)cc1)c1ccc(C(F)(F)F)cc1	-1.8	i	3.4	-6.84*	41.4%*	i
C[C@H](NC(=O)OC(C)(C)C)c1nnc(SCC(=O)c2ccc(Cl)cc2)o1	-3.5	i	4.1	-5.29*	68.8%*	i
CCOc1ncccc1C(=O)NNC(=O)c1cccc(S(=O)(=O)N2CCOCC2)c1	2.5	·	14.9	·	·	·
O=C(NCCCN1CCCC1)c1ccc2c(c1)N(Cc1ccccc1)CCS2	0.2	i	-3.9	-5.41*	36.3%*	3.96*
COc1ccccc1CNC(=O)CS(=O)(=O)c1ccc(C)cc1	5.6	i	-10.7	i	·	·
Cc1nnc(SCc2nnc(-c3cccs3)o2)n1C	9.0	i	4.6	-7.02*	i	i
CC(C)CC1NC(=O)N(Cc2nc3ccccc3s2)C1=O (stereo not given)	-7.4	i	-1.5	i	·	·
O=C1Nc2cc(C(=O)NCCCN3CCOCC3)ccc2S/C1=C/c1ccccc1F	-4.4	i	3.5	i	·	·
CC1(C)CC(=O)CC2(C1)NCC(c1ccccc1)c1c2[nH]c2ccccc12 (stereo not given)	-2.2	i	-3.0	i	·	·
Cc1ccc(Cl)cc1N1CCN(C(=O)Cc2c(C(=O)O)[nH]c3ccc(Cl)cc23)CC1	3.0	i	2.9	-7.65*	55.2%*	i
CCOc1ccc(-n2c(SCc3nc(-c4cccs4)no3)nnc2-c2ccncc2)cc1	5.7	i	-0.6	-4.98*	i	i
CCCN1Cc2cccc(C(=O)Nc3ccc(-c4nc5ccccc5[nH]4)cc3)c2C1=O	9.3	i	12.3	i	·	·
Cc1cccc(C(C)C)c1NC(=O)COC(=O)CNS(=O)(=O)c1ccccc1	-1.9	i	6.3	i	·	·
SMILES	procasp7 counter	CHT PAM	procasp3 activ	CHT inh	CHT inh conf	HEK293 CHT ctr
COc1ccc(Cl)cc1NC(=O)C[n+]1cccc(C)c1	-2.7	i	-5.7	-8.11*	39.6%*	i
O=C(NC1CC2CCC1C2)c1ccco1 (stereo not given)	4.1	i	8.8	i	·	·
COCCn1c(SCC(=O)N2CCCc3ccccc32)nc2ccccc2c1=O	-22.7	i	1.3	-5.24*	i	i
COc1ccc(-c2nc(-c3cccs3)c(-c3cccs3)[nH]2)cc1O	-11.2	i	-9.4	-7.22*	69.8%*	i
CCN1CCN(CC(=O)Nc2ccc(S(=O)(=O)N3C(C)CCCC3C)cc2)CC1 (stereo not given)	5.2	i	0.4	-5.83*	25.4%*	i
O=C(c1ccc2c(=O)n3c(nc2c1)CCC3)N1CCCSC1=Nc1ccccc1	11.5	i	8.1	i	·	·
Cc1cccc(OCCOC(=O)c2c(-c3ccccc3)noc2C)c1	0.1	i	11.0	-5.42*	i	i
Cc1ccc(C)c(N(C)S(=O)(=O)c2cccc3nsnc23)c1	-3.7	i	-9.5	-5.22*	i	i
COc1ccc(S(=O)(=O)c2cnc3ccc(OC)cc3c2N2CCC3(CC2)OCCO3)cc1	1.7	i	3.4	-9.66*	22.8%*	i
O=C(CSc1ccccn1)N1CCN(c2ncc(C(F)(F)F)cc2Cl)CC1	10.7	i	4.0	-5.3*	i	i
Cn1cc([N+](=O)[O-])c(C(=O)N/N=C/c2cc3c(cc2Br)OCO3)n1	-2.5	i	-1.2	-9.14*	i	i
CC[N+]1(CC)CC2=Cc3c(ccc4ccccc34)C(C)C2C1 (stereo not given)	4.1	i	7.2	-5.97*	60.4%*	i
O=C(c1cccc(F)c1)N1CCN(C(=O)C(c2ccccc2)c2ccccc2)CC1	-1.0	i	5.1	i	·	·
COCC(=O)N1CCC(Oc2ccc(C(=O)N(C)Cc3nccs3)cc2)CC1	-0.6	i	1.9	i	·	·
CC(C)[C@H]1C(=O)Nc2ccccc2N1C(=O)N[C@@H](Cc1ccccc1)C(=O)N[C@H](Cc1ccccc1)C(=O)O	-4.6	i	-2.0	-7.2*	i	i
Cc1nnc(SC(C)C(=O)Nc2sc3c(c2C#N)CCCC3)[nH]c1=O (stereo not given)	-7.2	i	-15.5	-5.16*	64.9%*	i
CCc1noc(C)c1C(=O)OCC(=O)c1ccc(NC(C)=O)cc1F	9.7	·	4.5	·	·	·
COc1ccc(Cc2nc3ccc(C(=O)NCC4COCCO4)cc3o2)cc1OC (stereo not given)	-0.2	i	3.5	i	·	·
CCCCN(C(=O)CSc1nc2ccccc2n1CC)C1CCS(=O)(=O)C1 (stereo not given)	-7.0	·	-3.2	·	·	·
Clc1ccccc1OCc1nc(-c2ccncc2)no1	-3.4	i	10.5	-6.41*	16.3%*	-11.3*
CC(C)c1ccc(C(C)NC(=O)C2CCCC2)cc1 (stereo not given)	-1.6	i	-1.5	-5.3*	66.3%*	i
Cc1ccc(C(=O)NNC(=S)NC(=O)COc2ccccc2)cc1	-13.6	i	1.2	-6.08*	i	i
